Experiments:
[1] = In vitro anticoagulant activity determined by clotting test of activated partial thromboplastin time (APTT) on a pool of human plasma; assay type: functional
Summary of the method: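 Activated partial thromboplastin time clotting test on pooled human plasma, run on an automatic coagulometer. Activities were calculated according to the European Pharmacopoeia.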

[2] = tested on: HuT78; experiment: Giant-cell formation between persistently HIV-1 infected HUT-78 cells and uninfected MOLT-4 cells; assay type: functional, cell-based
Summary of the method: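 MOLT-4 cells were co-cultured with an equal number of HUT-78 cells persistently infected with HIV-1 IIIB or HIV-2 ROD, with varying compound concentrations. Syncytia were counted by flow cytofluorography after 24 h. EC50 is the concentration giving 50% protection against giant-cell formation.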

[3] = tested on: MT4; experiment: Effective concentration to achieve 50% protection of MT-4 cells against the cytopathic effect of HIV-2; assay type: functional, cell-based
[4] = tested on: MT4; experiment: Selectivity index for CC50 (cytotoxic concentration based on reduction of viability of mock-infected MT-4 cells) to that of EC50 against HIV-2; assay type: functional
Summary of the method: (§1)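 MT-4 cells at 3 × 10^5 cells/mL were infected with HIV-1 IIIB or HIV-2 ROD at 100 CCID50/mL, or mock-infected, alongside serial compound dilutions. Viability was read by MTT after 5 days at 37 °C. CC50 comes from mock-infected cells and EC50 from protection against cytopathicity. Index = CC50/EC50.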

[5] = tested on: MT4; experiment: Effective concentration to achieve 50% protection of MT-4 cells against the cytopathic effect of HIV-1; assay type: functional, cell-based
[6] = tested on: MT4; experiment: Selectivity index for CC50 (cytotoxic concentration based on the reduction of the viability of mock-infected MT-4 cells) to that of EC50 against HIV-1; assay type: functional; summary of the method: as §1
[7] = Homo sapiens, MT4, read-out: EC50

Row | SMILES | APTT [1] [IU mg-1] | EC50 ([2]; Homo sapiens, HuT78, read-out: EC50) [µg/mL] | EC50 [3, 7] [µg/mL] | Selectivity index [4] | EC50 [5, 7] [µg/mL] | Selectivity index [6] | EC50 ([2]; hut78) [µg/mL] | EC50 ([3]; mt4) [µg/mL] | EC50 ([5]; mt4) [µg/mL]
1 | O=C([O-])/C=C(\COC(=O)CCC(=O)[O-])OC1OC(COS(=O)(=O)[O-])C(OC2OC(C(=O)[O-])C(OC3OC(COS(=O)(=O)[O-])C(OC4OC(C(=O)[O-])C(OC5OC(COS(=O)(=O)[O-])C(O)C(OC(=O)CCC(=O)[O-])C5NS(=O)(=O)[O-])C(OC(=O)CCC(=O)[O-])C4OS(=O)(=O)[O-])C(OC(=O)CCC(=O)[O-])C3NS(=O)(=O)[O-])C(OC(=O)CCC(=O)[O-])C2OS(=O)(=O)[O-])C(OC(=O)CCC(=O)[O-])C1NS(=O)(=O)[O-].[Na+].[Na+].[Na+].[Na+].[Na+].[Na+].[Na+].[Na+].[Na+].[Na+].[Na+].[Na+].[Na+].[Na+].[Na+].[Na+].[Na+] (stereo not given) | 3.1 | > 100 | 5 | >100 | 0.2 | >2500 |  |  | 
2 | CCCCCC(=O)OC/C(=C\C(=O)[O-])OC1OC(COS(=O)(=O)[O-])C(OC2OC(C(=O)[O-])C(OC3OC(COS(=O)(=O)[O-])C(OC4OC(C(=O)[O-])C(OC5OC(CS(=O)(=O)[O-])C(O)C(OC(=O)CCCCC)C5NS(=O)(=O)[O-])C(OC(=O)CCCCC)C4OS(=O)(=O)[O-])C(OC(=O)CCCCC)C3NS(=O)(=O)[O-])C(OC(=O)CCCCC)C2OS(=O)(=O)[O-])C(OC(=O)CCCCC)C1NS(=O)(=O)[O-].[Na+].[Na+].[Na+].[Na+].[Na+].[Na+].[Na+].[Na+].[Na+].[Na+].[Na+] (stereo in doubt; 2e) | 7 |  |  | >294 |  | >1613 | 2.9 | 1.71 | 0.31
3 | CCCC(=O)OC/C(=C\C(=O)[O-])O[C@H]1O[C@H](COS(=O)(=O)[O-])[C@@H](O[C@@H]2O[C@@H](C(=O)[O-])[C@@H](O[C@H]3O[C@H](COS(=O)(=O)[O-])[C@@H](O[C@@H]4O[C@@H](C(=O)[O-])[C@@H](O[C@H]5O[C@H](CS(=O)(=O)[O-])[C@@H](O)[C@H](OC(=O)CCC)[C@H]5NS(=O)(=O)[O-])[C@H](OC(=O)CCC)[C@H]4OS(=O)(=O)[O-])[C@H](OC(=O)CCC)[C@H]3NS(=O)(=O)[O-])[C@H](OC(=O)CCC)[C@H]2OS(=O)(=O)[O-])[C@H](OC(=O)CCC)[C@H]1NS(=O)(=O)[O-].[Na+].[Na+].[Na+].[Na+].[Na+].[Na+].[Na+].[Na+].[Na+].[Na+].[Na+] (stereo in doubt; 3d) | 9 |  |  | 914 |  | 1480 | 10.3 | 0.36 | 0.21
4 | CCCC(=O)OC/C(=C\C(=O)[O-])O[C@H]1O[C@H](COS(=O)(=O)[O-])[C@@H](O[C@@H]2O[C@@H](C(=O)[O-])[C@@H](O[C@H]3O[C@H](COS(=O)(=O)[O-])[C@@H](O[C@@H]4O[C@@H](C(=O)[O-])[C@@H](O[C@H]5O[C@H](CS(=O)(=O)[O-])[C@@H](O)[C@H](OC(=O)CCC)[C@H]5NS(=O)(=O)[O-])[C@H](OC(=O)CCC)[C@H]4OS(=O)(=O)[O-])[C@H](OC(=O)CCC)[C@H]3NS(=O)(=O)[O-])[C@H](OC(=O)CCC)[C@H]2OS(=O)(=O)[O-])[C@H](OC(=O)CCC)[C@H]1NS(=O)(=O)[O-].[Na+].[Na+].[Na+].[Na+].[Na+].[Na+].[Na+].[Na+].[Na+].[Na+].[Na+] (stereo in doubt; 3e) | 11 |  |  | 1261 |  | 1357 | 1.5 | 0.28 | 0.26
5 | CCCC(=O)OC/C(=C\C(=O)[O-])O[C@H]1O[C@H](COS(=O)(=O)[O-])[C@@H](O[C@@H]2O[C@@H](C(=O)[O-])[C@@H](O[C@H]3O[C@H](COS(=O)(=O)[O-])[C@@H](O[C@@H]4O[C@@H](C(=O)[O-])[C@@H](O[C@H]5O[C@H](CS(=O)(=O)[O-])[C@@H](O)[C@H](OC(=O)CCC)[C@H]5NS(=O)(=O)[O-])[C@H](OC(=O)CCC)[C@H]4OS(=O)(=O)[O-])[C@H](OC(=O)CCC)[C@H]3NS(=O)(=O)[O-])[C@H](OC(=O)CCC)[C@H]2OS(=O)(=O)[O-])[C@H](OC(=O)CCC)[C@H]1NS(=O)(=O)[O-].[Na+].[Na+].[Na+].[Na+].[Na+].[Na+].[Na+].[Na+].[Na+].[Na+].[Na+] (stereo in doubt; 4c) | 2.7 |  |  | 40000 |  | 80 | 57.5 | 0.01 | 5
6 | CCCC(=O)OC/C(=C\C(=O)[O-])O[C@H]1O[C@H](COS(=O)(=O)[O-])[C@@H](O[C@@H]2O[C@@H](C(=O)[O-])[C@@H](O[C@H]3O[C@H](COS(=O)(=O)[O-])[C@@H](O[C@@H]4O[C@@H](C(=O)[O-])[C@@H](O[C@H]5O[C@H](CS(=O)(=O)[O-])[C@@H](O)[C@H](OC(=O)CCC)[C@H]5NS(=O)(=O)[O-])[C@H](OC(=O)CCC)[C@H]4OS(=O)(=O)[O-])[C@H](OC(=O)CCC)[C@H]3NS(=O)(=O)[O-])[C@H](OC(=O)CCC)[C@H]2OS(=O)(=O)[O-])[C@H](OC(=O)CCC)[C@H]1NS(=O)(=O)[O-].[Na+].[Na+].[Na+].[Na+].[Na+].[Na+].[Na+].[Na+].[Na+].[Na+].[Na+] (stereo in doubt; 4d) | 2.9 |  |  | >12500 |  | >382 | 37.3 | 0.04 | 1.31
7 | CCCC(=O)OC/C(=C\C(=O)[O-])O[C@H]1O[C@H](COS(=O)(=O)[O-])[C@@H](O[C@@H]2O[C@@H](C(=O)[O-])[C@@H](O[C@H]3O[C@H](COS(=O)(=O)[O-])[C@@H](O[C@@H]4O[C@@H](C(=O)[O-])[C@@H](O[C@H]5O[C@H](CS(=O)(=O)[O-])[C@@H](O)[C@H](OC(=O)CCC)[C@H]5NS(=O)(=O)[O-])[C@H](OC(=O)CCC)[C@H]4OS(=O)(=O)[O-])[C@H](OC(=O)CCC)[C@H]3NS(=O)(=O)[O-])[C@H](OC(=O)CCC)[C@H]2OS(=O)(=O)[O-])[C@H](OC(=O)CCC)[C@H]1NS(=O)(=O)[O-].[Na+].[Na+].[Na+].[Na+].[Na+].[Na+].[Na+].[Na+].[Na+].[Na+].[Na+] (stereo in doubt; 4e) | 4.5 |  |  | >7142 |  | >526 | 43.7 | 0.07 | 0.95
8 | CCCC(=O)OC/C(=C\C(=O)[O-])O[C@H]1O[C@H](COS(=O)(=O)[O-])[C@@H](O[C@@H]2O[C@@H](C(=O)[O-])[C@@H](O[C@H]3O[C@H](COS(=O)(=O)[O-])[C@@H](O[C@@H]4O[C@@H](C(=O)[O-])[C@@H](O[C@H]5O[C@H](CS(=O)(=O)[O-])[C@@H](O)[C@H](OC(=O)CCC)[C@H]5NS(=O)(=O)[O-])[C@H](OC(=O)CCC)[C@H]4OS(=O)(=O)[O-])[C@H](OC(=O)CCC)[C@H]3NS(=O)(=O)[O-])[C@H](OC(=O)CCC)[C@H]2OS(=O)(=O)[O-])[C@H](OC(=O)CCC)[C@H]1NS(=O)(=O)[O-].[Na+].[Na+].[Na+].[Na+].[Na+].[Na+].[Na+].[Na+].[Na+].[Na+].[Na+] (stereo in doubt; 4f) | 6.1 |  |  | >1667 |  | >1136 | 1.3 | 0.3 | 0.44
9 | CCCC(=O)OC/C(=C\C(=O)[O-])O[C@H]1O[C@H](COS(=O)(=O)[O-])[C@@H](O[C@@H]2O[C@@H](C(=O)[O-])[C@@H](O[C@H]3O[C@H](COS(=O)(=O)[O-])[C@@H](O[C@@H]4O[C@@H](C(=O)[O-])[C@@H](O[C@H]5O[C@H](CS(=O)(=O)[O-])[C@@H](O)[C@H](OC(=O)CCC)[C@H]5NS(=O)(=O)[O-])[C@H](OC(=O)CCC)[C@H]4OS(=O)(=O)[O-])[C@H](OC(=O)CCC)[C@H]3NS(=O)(=O)[O-])[C@H](OC(=O)CCC)[C@H]2OS(=O)(=O)[O-])[C@H](OC(=O)CCC)[C@H]1NS(=O)(=O)[O-].[Na+].[Na+].[Na+].[Na+].[Na+].[Na+].[Na+].[Na+].[Na+].[Na+].[Na+] (stereo in doubt; 4h) | 9.7 |  |  | >2174 |  | >1786 | 7.5 | 0.23 | 0.28
10 | CCCC(=O)OC/C(=C\C(=O)[O-])O[C@H]1O[C@H](COS(=O)(=O)[O-])[C@@H](O[C@@H]2O[C@@H](C(=O)[O-])[C@@H](O[C@H]3O[C@H](COS(=O)(=O)[O-])[C@@H](O[C@@H]4O[C@@H](C(=O)[O-])[C@@H](O[C@H]5O[C@H](CS(=O)(=O)[O-])[C@@H](O)[C@H](OC(=O)CCC)[C@H]5NS(=O)(=O)[O-])[C@H](OC(=O)CCC)[C@H]4OS(=O)(=O)[O-])[C@H](OC(=O)CCC)[C@H]3NS(=O)(=O)[O-])[C@H](OC(=O)CCC)[C@H]2OS(=O)(=O)[O-])[C@H](OC(=O)CCC)[C@H]1NS(=O)(=O)[O-].[Na+].[Na+].[Na+].[Na+].[Na+].[Na+].[Na+].[Na+].[Na+].[Na+].[Na+] (stereo in doubt; 4i) | 16.8 |  |  | >2941 |  | >1852 | 2.1 | 0.16 | 0.27
